Screening results (PubChem BioAssay)
In the library only some 3.8% were active in any assay of this set; here they are far more common.
KCNK9 block – blocks the human KCNK9 two-pore domain potassium channel; Q9NPC2; HEK293 KCNK9, FluxOR thallium flux fluorescence; stronger effect = lower value; B-score at 10 µM; 1.2% of 310,000 active; AID 488922;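 active = ratio B-score over 3 SD below the library mean, with starting fluorescence within 5 SD of its mean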;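 note: negative B-score means less thallium flux so channel inhibition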
KCNQ1 block – human KCNQ1 channel inhibition; B-score at 10 µM; 1.3% of 310,000 active; P51787; CHO-K1 KCNQ1, FluxOR thallium flux fluorescence; stronger effect = higher value;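 active = compounds whose thallium flux B-score, printed positive for inhibition, exceeds three library SD while starting fluorescence stays within three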;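 note: channel opened by potassium depolarization with thallium stimulus after 20 min compound exposure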
Kir21 block – blocks the mouse Kir2.1 inward-rectifier potassium channel | P35561 | AID 1672 | B-score at 10 µM | HEK293-Kir2.1, FluxOR thallium flux fluorescence; stronger effect = lower value | 0.85% of 310,000 active;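 active = fluorescence ratio B-score at or below minus 3 SD of library scores, with starting-brightness B-score within 2 SD, cut at about -4.2 in these data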;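 note: channel flux triggered by added potassium and thallium sulfate stimulus; B-score of peak minus minimum fluorescence over baseline after thallium stimulus; more negative B-score means stronger Kir2.1 block with less thallium influx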
KCNK3 inh – human KCNK3 channel inhibition, primary screen | CHO-KCNK3 thallium flux, FluxOR fluorescence; stronger effect = lower value | B-score at 10 µM | O14649 | 0.84% of 340,000 active;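 active = B-score under library mean minus 4 SD, starting fluorescence ratio at most library mean plus 5 SD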;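 note: more negative B-score means stronger inhibition of thallium flux through KCNK3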
hERG protect – compounds protecting human hERG from proarrhythmic drug block. AID 1511. activation (rescue from dofetilide block), less the hit threshold, % at 10 µM. Q12809. CHO-hERG, FluxOR thallium flux, dofetilide IC70 present. 0.51% of 310,000 active;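 active = activation above the mean of controls blocked by dofetilide plus 5 SD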;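 note: thallium influx through hERG after potassium depolarization seen as dye fluorescence rise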
Target sequence (Q12809 whole entry, looked up): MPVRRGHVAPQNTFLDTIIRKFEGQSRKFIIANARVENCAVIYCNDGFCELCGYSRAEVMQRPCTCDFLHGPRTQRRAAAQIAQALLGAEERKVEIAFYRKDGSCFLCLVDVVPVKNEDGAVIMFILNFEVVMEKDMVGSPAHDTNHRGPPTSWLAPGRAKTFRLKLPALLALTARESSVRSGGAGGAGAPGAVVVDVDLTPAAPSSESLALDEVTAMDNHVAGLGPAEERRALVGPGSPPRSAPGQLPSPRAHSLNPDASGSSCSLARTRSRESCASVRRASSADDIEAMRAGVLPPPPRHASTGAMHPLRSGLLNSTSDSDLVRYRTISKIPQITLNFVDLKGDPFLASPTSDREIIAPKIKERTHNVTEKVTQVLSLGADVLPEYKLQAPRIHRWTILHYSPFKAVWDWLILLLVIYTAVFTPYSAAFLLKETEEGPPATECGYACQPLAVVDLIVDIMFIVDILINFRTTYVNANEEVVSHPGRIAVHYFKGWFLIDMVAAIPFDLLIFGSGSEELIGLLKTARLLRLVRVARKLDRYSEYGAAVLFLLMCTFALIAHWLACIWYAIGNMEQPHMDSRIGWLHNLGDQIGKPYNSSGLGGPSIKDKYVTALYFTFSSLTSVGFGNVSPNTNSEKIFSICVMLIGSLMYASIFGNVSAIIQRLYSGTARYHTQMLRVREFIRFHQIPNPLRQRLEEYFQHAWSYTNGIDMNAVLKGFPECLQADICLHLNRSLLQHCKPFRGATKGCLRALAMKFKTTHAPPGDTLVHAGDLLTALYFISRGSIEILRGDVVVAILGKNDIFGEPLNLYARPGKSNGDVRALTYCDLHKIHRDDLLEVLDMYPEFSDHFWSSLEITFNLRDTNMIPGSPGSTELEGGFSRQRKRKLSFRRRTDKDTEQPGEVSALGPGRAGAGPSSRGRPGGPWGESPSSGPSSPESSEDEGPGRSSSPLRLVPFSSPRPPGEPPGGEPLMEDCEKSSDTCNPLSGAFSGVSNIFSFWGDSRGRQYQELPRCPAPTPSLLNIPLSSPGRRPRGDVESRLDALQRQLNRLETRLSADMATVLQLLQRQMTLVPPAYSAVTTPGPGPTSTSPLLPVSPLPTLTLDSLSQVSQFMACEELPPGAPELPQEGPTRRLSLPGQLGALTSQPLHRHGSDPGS
KCNQ1 pot – potentiators or activators of human KCNQ1 potassium channel; 0.35% of 310,000 active; B-score at 10 µM; P51787; CHO-K1 KCNQ1, thallium flux FluxOR fluorescence; stronger effect = higher value;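 active = fluorescence ratio B-score, a plate-corrected score, at least three library SD, with initial intensity B-score within 5 SD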
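Assay system: CHO-K1 cells stably expressing KCNQ1; Medium: assay buffer with matched DMSO; Also added: K+/Tl+ depolarizing stimulus; Dosing: single dose; Timing: dye 90 min, compound 20 min, room temperature; Measured by: kinetic FluxOR thallium fluorescence, 10-s 1-Hz baseline, 110-s post-stimulus read; Read-out: peak-minus-minimum fluorescence over initial fluorescence, negative-control normalized, B-scored.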
KCNK3 confirm – confirmation of human KCNK3 two-pore domain potassium channel inhibitors; shares compounds with KCNK3 inh; CHO-KCNK3 thallium flux, FluxOR fluorescence; 0% buffer, 100% carvedilol maximal block; ratio percent of control, % at 10 µM; 99% of 2,400 active;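 active = ratio percent of control, averaged over triplicates, above buffer control mean plus 5 SD, cut at about 64% in these data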;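 note: ratio is the fluorescence rise from min to max over baseline after thallium stimulus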
KCNK3 noninduced – activity in cells without induced KCNK3 expression. shares compounds with KCNK3 inh. non-induced KCNK3 parental cells, FluxOR thallium flux; stronger effect = lower value. thallium flux ratio (lower = more inhibition) at 10 µM. 40% of 2,400 active. AID 651747;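 active = thallium flux ratio, averaged over three wells, more than 5 SD below the buffer control mean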;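 note: host cells are CHO cells without KCNK3 induction; ratio is peak minus trough fluorescence over baseline then normalized to buffer controls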
An asterisk follows results filed as active; i = inactive; . = no result shown.

SMILES	KCNK9 block	KCNQ1 block	Kir21 block	KCNK3 inh	hERG protect	KCNQ1 pot	KCNK3 confirm	KCNK3 noninduced
Cc1ccc(-c2cc(C(=O)N3CCCCC3)c3ccccc3n2)cc1C	i	i	-0.02	-8.91*	-15.8	i	84.7*	0.154*
Cc1noc(C)c1COc1ccccc1C(=O)NC1CCC(C)CC1 (centres undefined)	i	i	-1.51	-10.4*	-13.8	i	105.7*	i
Cc1sc2ncnc(N3CCN(Cc4ccccc4)CC3)c2c1-c1ccccc1	i	i	0.05	-9.62*	-13.2	57*	111.7*	0.158*
CC1=C(C(=O)Nc2cccc(C(=O)NCc3ccc(F)cc3)c2)SCCO1	i	i	-0.65	-8.98*	-9.0	i	84.3*	i
N#Cc1ccsc1NC(=O)CN1CCN(c2ccc(O)cc2)CC1	i	i	-0.52	i	-2.0	i	.	.
CCCc1nc(N2CCOCC2)c(C#N)c2c1CCCC2	i	i	-1.9	i	-9.4	i	.	.
CN(c1ccccc1)S(=O)(=O)c1ccc(NC(=O)c2ccccc2)cc1	i	i	-0.78	i	-10.2	i	.	.
COc1ccc(C(=O)Nc2ccccc2N2CCCC2)cc1	i	i	0.5	i	-5.9	i	.	.
CC/C(=C\c1oc2cc3ccccc3cc2[n+]1CC)Nc1ccccc1	i	9*	-3.13	-10.3*	-26.6	i	127.3*	0.136*
C=CCn1c(Sc2ncc([N+](=O)[O-])s2)n[nH]c1=O	i	7*	0.12	-9.29*	-12.0	i	144.3*	0.0827*
O=S(=O)(c1ccc(Br)cc1)c1nc(-c2ccco2)oc1NCCCn1ccnc1	.	.	.	i	.	.	.	.
CN(C)CCn1c(SCc2ccccc2C#N)nc2c(sc3ccccc32)c1=O	i	i	0	-10.1*	-19.4	i	106.7*	0.157*
Cc1ccc(S(=O)(=O)N2CCN(C(=O)COC(=O)c3ccc(Cl)c(S(N)(=O)=O)c3)CC2)c(C)c1	.	.	.	i	.	.	.	.
CCc1c(C)nc2cc(-c3ccc(OC)c(OC)c3)nn2c1N1CCCC1	i	i	0.54	-9.63*	-1.6	i	109.0*	i
CCCC(=O)Nc1ccc(-c2csc(N/N=C\c3ccncc3)n2)cc1	i	i	0.78	-8.8*	-8.3	i	106.7*	0.155*
COc1ccccc1N1CCN(C(c2cccs2)C(C)NC(=O)c2cccs2)CC1 (centres undefined)	i	i	0.17	i	-9.5	i	.	.
Cc1oc(-c2cccc3ccccc23)nc1CN1CCN(c2ncnc3ccccc23)CC1	i	i	1.3	-9.67*	-15.8	i	112.3*	i
COc1ccc(CNCCS(=O)(=O)NCc2ccccc2)cc1	.	.	.	i	.	.	.	.
Nc1ccc(/C=C/C(=O)c2cccs2)cc1	i	i	-3.23	-9.26*	-17.4	i	122.7*	0.093*
COc1ccc(CCNC(=O)CSc2nnc3ccc(-c4cccnc4)nn23)cc1	i	i	-0.2	i	-5.7	i	.	.
CCOC(=O)C1=C(c2ccccc2)NC(SCC(=O)Nc2cccc(C)c2)=C(C#N)C1c1ccco1 (centres undefined)	-6.67*	i	-0.32	-8.72*	-7.0	i	113.3*	i
O=c1c(Cc2ccc(Cl)cc2)c(O)ccn1Cc1ccccc1	i	i	-0.71	i	-7.3	i	.	.
COc1cc2c(c(OC)c1OC)C(c1ccccc1C)CC(=O)O2 (centres undefined)	.	.	.	i	.	.	.	.
CCOC(=O)c1cc2sccc2n1CC(=O)c1ccc2c(c1)OCCO2	i	i	-0.41	-9.47*	-5.4	i	89.0*	i
Cc1ccc(O)c(O)c1	i	i	-0.22	.	-10.2	i	.	.
O=c1[nH]c(/C=C/c2ccccc2OC(F)F)nc2c1cnn2-c1ccccc1	i	i	2.04	i	-2.9	i	.	.
